RAD54 branch – blocks human RAD54 Holliday junction branch migration. Q92698. FAM/BHQ fluorescence. inhibition, % at 10.4 µM. 0.14% of 360,000 active. AID 602329;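 active = mean normalized replicate activity at least 40 and at least half of replicates scoring 40 or more; inconclusive = only one of the two criteria met; inactive = mean below 40 and under half of replicates reaching 40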;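 note: 0% = median of neutral control wells and 100% = median of positive control wells; inhibitors cause a drop in the FAM fluorescence signal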
Target sequence (Q92698 whole entry, looked up): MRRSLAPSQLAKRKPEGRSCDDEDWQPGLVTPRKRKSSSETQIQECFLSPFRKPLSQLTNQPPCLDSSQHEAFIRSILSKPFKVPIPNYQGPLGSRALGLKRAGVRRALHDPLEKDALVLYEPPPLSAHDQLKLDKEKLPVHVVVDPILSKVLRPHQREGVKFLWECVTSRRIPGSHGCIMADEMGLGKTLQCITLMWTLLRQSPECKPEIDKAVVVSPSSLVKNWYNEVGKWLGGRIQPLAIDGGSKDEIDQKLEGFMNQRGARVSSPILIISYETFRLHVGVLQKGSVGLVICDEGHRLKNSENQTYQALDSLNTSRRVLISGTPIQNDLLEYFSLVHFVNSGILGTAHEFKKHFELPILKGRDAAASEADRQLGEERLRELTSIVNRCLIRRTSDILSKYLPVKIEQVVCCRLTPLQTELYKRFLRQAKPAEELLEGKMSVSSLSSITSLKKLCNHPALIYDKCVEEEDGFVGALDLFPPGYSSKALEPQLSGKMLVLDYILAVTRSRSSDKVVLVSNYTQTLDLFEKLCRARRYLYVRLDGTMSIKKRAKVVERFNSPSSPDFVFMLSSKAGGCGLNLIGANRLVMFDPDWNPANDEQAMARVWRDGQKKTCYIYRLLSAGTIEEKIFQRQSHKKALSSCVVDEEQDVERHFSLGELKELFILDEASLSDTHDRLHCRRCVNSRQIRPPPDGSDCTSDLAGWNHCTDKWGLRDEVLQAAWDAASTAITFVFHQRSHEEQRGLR
DNA FID counter – displaces DNA intercalator in HCV helicase counter-screen; DNA fluorescent intercalator displacement, fluorescence; inhibition, % at 7.9 µM; 0.17% of 290,000 active; in the data active = inhibition above about 37%;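 note: 0% = vehicle and 100% = reference compound; higher means more ethidium bromide displaced from hairpin DNA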
Neddylation inh – blocks human cullin neddylation; 0.58% of 360,000 active; calls only at 25 µM; P61081+Q13564; AID 651699; TR-FRET cullin neddylation, biochemical; in the data active = inhibition above about 36%
RAD52 inh – inhibitors of human RAD52 DNA annealing; P43351; recombinant RAD52 DNA annealing, FRET fluorescence; inhibition, % at 18.7 µM; 0.46% of 360,000 active;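 active = every replicate showing at least 50% inhibition; inconclusive = mean inhibition at least 50% but not in every replicate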
Apaf1 inhib – human Apaf-1 inhibition | O14727 | reconstituted apoptosome caspase-3 activity, DEVD-Rh110 fluorescence | inhibition, % at 20 µM | 0.71% of 330,000 active; active = inhibition of at least 40% at 20 µM;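 note: plate controls were DMSO wells for no effect and DEVD-CHO caspase inhibitor wells for full effect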
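Material: cell-free apoptosome with Apaf-1, procaspase-3 and caspase-9; Buffer or medium: Hepes pH 7.5 with detergent and BSA; Reagent: cytochrome c trigger plus (Z-DEVD)2-Rh110 caspase-3 substrate; Times: compound with Apaf-1, dATP, procaspase-3 30 min, then 50 min reaction, room temperature; Technique: Rh110 fluorescence intensity.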
UBC13 polyUb – blocks human UBC13 polyubiquitin chain formation. P61088. TR-FRET. inhibition, % at 20 µM. 0.47% of 330,000 active; in the data active = inhibition above about 45%, passing the limit was not always enough; inconclusive = no clear call, values can overlap the other calls
Neddyl inh conf – cullin neddylation inhibition, confirmation; shares compounds with Neddylation inh; calls only at 25 µM; AID 652217; TR-FRET cullin neddylation biochemical assay; 13% of 1,800 active; in the data active = inhibition above about 40%;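 note: neddylation substrate is the cullin 1 ring ligase complex with SKP2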
DNA binder FP – binds DNA, flagging false RAD52 inhibitor hits; shares compounds with RAD52 inh; AC50, µM; 8% of 1,000 active; Salmon sperm DNA/acridine orange FP displacement, DNA binding;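 active = fitted half-maximal concentration for signal loss at or below twice the highest dose tested, in every separate run, actives reach about 64 µM in these data; inconclusive = runs disagree, or flat partial signal loss, or poor fit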
Starred values were filed as active, the others as inactive; i = inactive; ? = inconclusive; / = no result shown; + = active, no number; ! = not confirmed by another sample. Only some compounds are listed: those with a hit (about 1.6% of all), similar ones and a draw of the others.

SMILES	RAD54 branch	DNA FID counter	Neddylation inh	RAD52 inh	Apaf1 inhib	UBC13 polyUb	DNA binder FP	others
COC(=O)[C@H]1[C@H](CO)[C@H]2Cn3c(ccc(/C=C/c4ccccc4)c3=O)[C@@H]1N2C(=O)C1CC1	1	/	/	16	/	/	/
C/C=C/c1ccc(C2[C@@H]3CN(C(=O)C4CC4)C[C@H]2N3)cc1 (stereo partly specified)	/	/	/	24	/	/	/
Cc1c(P(=S)(c2ccccc2)c2ccccc2)[n+]2ccccc2n1C	18	10	i	97*!	/	/	i
CCCN1[C@@H]2Cn3c(ccc(-c4ccc(OC)cc4)c3=O)[C@H]1[C@@H](C(=O)OC)[C@@H]2CO	11	/	/	2	/	/	/
CC(=O)C1CCC2C3CCC4CC(O)CCC4(C)C3CCC12C (stereo unspecified)	-2	/	i	7	13	18	/
Cc1ccc(-n2nc(C)cc2NC(=O)COc2cc(C)cc3oc(=O)c4c(c23)CCC4)cc1	-1	-6	+	/	10	0	/	Neddyl inh conf=i
CN1CCN(c2ccc(N)cc2Cl)CC1	/	-5	i	85*	-1	-5	39µM*
C[C@H]1CN([C@@H](C)CO)C(=O)c2c(c3ccccc3n2C)-c2ccccc2CO[C@H]1CN(C)C(=O)Oc1ccccc1	/	/	/	4	/	/	/
c1ccc(-c2[nH]c[n+](CC3CO3)c2-c2ccccc2)cc1 (stereo unspecified)	/	5	/	/	51*	19	/
CCCCC(=O)N/N=C/c1c(O)n(CCc2ccccc2)c(=O)[nH]c1=O	-4	-36	+	-34	-7	-37	/	Neddyl inh conf=i
Nc1c(C(=O)NCc2ccco2)c2nc3ccccc3nc2n1CCN1CCCCC1	75*	9	/	/	5	-26	/
Cc1ccc2c(C)c3ccc4ccccc4c3c[n+]2c1	/	/	+	93*	/	/	13µM*
Cc1ccc(-c2cc(-c3ccccc3)cc(-c3ccccc3)[n+]2-c2ccc(C(=O)O)cc2)cc1	12	/	+	-5	-1	-3	/	Neddyl inh conf=+
O=C(O)[C@H]1[C@H](CO)[C@H]2Cn3c(ccc(C4=CCCC4)c3=O)[C@@H]1N2C(=O)Cc1ccccn1	4	/	/	-20	/	/	/
OCCNc1c2c(nc3ccccc13)CCCC2	21	4	i	/	-2	-8	/
N#Cc1cccc(-c2ccc([C@H]3[C@H]4CN(C(=O)Cc5ccccc5)CCCCN4[C@H]3CO)cc2)c1	0	/	/	-22	/	/	/
CCCN1[C@@H]2c3cccc(=O)n3C[C@H]1[C@H](CO)[C@H]2C(=O)N(C)C	-10	/	/	1	/	/	/
NC1(C(=O)O)CCCc2ccc(N(CCCl)CCCl)cc21 (stereo unspecified)	3	/	i	61*	/	/	i
CC(Cc1ccccc1)NCc1ccccc1O (stereo unspecified)	-3	6	i	-9	-7	0	/
NC(N)=Nc1ccc2[nH]c3c(c2c1)C[C@@]1(O)[C@H]2Cc4ccc(O)c5c4[C@@]1(CCN2CC1CC1)C3O5 (stereo partly specified)	35	/	i	53*	-15	30	i
COc1ccc2c(c1O)-c1c(OC)c(OC)cc3c1[C@H](C2)N(C)CC3	-13	/	i	1	-1	9	/
O=C1CNC[C@@H]2[C@H](c3ccc(Br)cc3)[C@@H](CO)N12	/	/	/	8	/	/	/
C=CCNC(=O)c1c(N)n(CCN2CCOCC2)c2nc3ccccc3nc12	/	0	/	/	-17	3	/
CCCCCCC(=O)N/N=C/c1c(O)n(CCCC)c(=S)[nH]c1=O	-2	-24	+	-45	18	-28	/	Neddyl inh conf=i
NC(N)=N/N=C/c1ccc(N2CCOCC2)cc1	/	9	+	-14	-7	-6	/	Neddyl inh conf=i
SMILES	RAD54 branch	DNA FID counter	Neddylation inh	RAD52 inh	Apaf1 inhib	UBC13 polyUb	DNA binder FP	others
COc1cc2c(ccc3c4cc(OC)c(OC)cc4c[n+](C)c23)cc1O	/	/	i	97*	/	/	21µM*
O=C(Cc1ccccc1)N1CCCCN2[C@@H](CO)[C@H](c3ccc(C#CC4(O)CCCC4)cc3)[C@@H]2C1	4	/	/	-1	/	/	/
CN1CC[C@@]2(C)c3cc(O)ccc3N(C)C2O1 (stereo partly specified)	-6	/	i	/	92*	-97	/
CCN1[C@@H]2Cn3c(ccc(-c4cccc(C(=O)N(C)C)c4)c3=O)[C@H]1[C@@H](C(=O)OC)[C@@H]2CO	6	/	/	12	/	/	/
O=C(Cc1ccccn1)N1CC2(C1)[C@H](c1ccccc1)[C@H](CO)N2Cc1ccccn1	/	/	/	-106	/	/	/
CCN(CCCl)c1cc(CN(C)C)cc(NC(=O)c2ccc(C(=O)Nc3cc(CN(C)C)cc(N(CC)CCCl)c3)cc2)c1	/	/	i	105*	/	/	?
COC(=O)[C@H]1[C@H](CO)[C@H]2Cn3c(ccc(-c4ccc(OC)cc4)c3=O)[C@@H]1N2C(=O)c1ccccc1F	-4	/	/	8	/	/	/
C[N+]1(C)C2CC[C@H]1CC(OC(=O)C(CO)c1ccccc1)C2 (stereo partly specified)	-6	/	i	-9	-6	-4	/

Screening data from PubChem.
